Experimental data reported in PMC4276534 (ChemMedChem, 2014).
Each block holds one compound with its values, some of them ahead of it.

Assays:
[1] = molecular target: T1, MrgX1 (Homo sapiens, UniProt Q96LB2); test: HTS triple addition screen for MrgX1 positive allosteric modulators; type: cell-based; conditions: read-out: MrgX1 EC50; HTS screen value; HEK293 cell line stably expressing MrgX1
[2] = molecular target: T1, MrgX1; test: Ca2+ imaging assay on MrgX1-expressing HEK293 cells; type: cell-based
Outline: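 Ca2+ imaging in HEK293 cells expressing MrgX1, read as relative fluorescence units. Test compound was titrated alone and with a submaximal BAM8-22 level (10 nM). EC50 came from dose-response curve fitting and was not determined when Emax was <50%. Emax is given as % of a reference analogue. Three repeat experiments, mean±SEM.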

[3] = tested on: 68 GPCR's, ion channels and transporters; test: EuroFin's Lead Profiling Screen binding assay panel; conditions: 10 μM
[4] = Intrinsic clearance in rat hepatic microsomes; type: in vitro ADME
[5] = Intrinsic clearance in human hepatic microsomes; type: in vitro ADME
[6] = Plasma protein binding by equilibrium dialysis, human; type: in vitro ADME; conditions: free fraction
[7] = Plasma protein binding by equilibrium dialysis, rat; type: in vitro ADME; conditions: free fraction

T1 sequence (Q96LB2 whole entry): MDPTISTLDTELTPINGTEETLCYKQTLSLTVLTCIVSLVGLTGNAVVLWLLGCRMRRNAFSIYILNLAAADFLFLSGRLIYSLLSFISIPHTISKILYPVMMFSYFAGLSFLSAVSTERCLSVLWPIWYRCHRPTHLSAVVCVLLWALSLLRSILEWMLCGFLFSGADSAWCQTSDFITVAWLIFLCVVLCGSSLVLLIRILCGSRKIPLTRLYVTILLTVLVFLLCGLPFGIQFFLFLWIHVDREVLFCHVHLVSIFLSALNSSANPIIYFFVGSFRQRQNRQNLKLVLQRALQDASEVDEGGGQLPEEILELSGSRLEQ

EC50 [1]: 96 nM
Compound: CCOc1ccccc1NC(=O)c1ccccc1NS(C)(=O)=O [SID 4258711]

EC50 ([2]; EC50 of BAM8-22 on MrgX1, with ML382): 2.9 nM | EC50 ([2]; EC50 of BAM8-22 on MrgX1, without ML382): 18.7 nM
Compound: H-VGRPEWWMDYQKRYG-OH [BAM8-22, reference compound]

EC50 [1]: 329 nM
Compound: CSc1ccccc1NC(=O)c1ccccc1N(C)S(C)(=O)=O [SID 4262381]

Compound: CCOc1ccccc1NC(=O)c1ccccc1NS(=O)(=O)C1CC1 [4l, 2-(cyclopropanesulfonamido)-N-(2-ethoxyphenyl)benzamide]
Activation of MrgX1 (agonistic activity) ([2]; in the absence of BAM8-22): does not activate MrgX1 | Effect on the EMax of BAM8-22 ([2]; maximum concentration of BAM8-22 used): does not affect the EMax of BAM8-22 | Emax as % of standard compound (4i) ([2]; normalized to the positive control (4i, 100%)): 195 ± 8% | EC50 ([2]; read-out: MrgX1 EC50, Table 3, alkylsulfonamides, in presence of BAM8-22): 190 ± 60 nM | Inhibition of radio ligand binding >50% in panel of 68 targets [3]: did not inhibit 67 of the 68 targets | Rat CLHEP, Microsome Predicted Hepatic Clearance [4]: 65.7 mL/min/kg | Human CLHEP, Microsome Predicted Hepatic Clearance [5]: 15.7 mL/min/kg | Human PPB, Percent Free Compound in Plasma [6]: 0.4% | Rat PPB, Percent Free Compound in Plasma [7]: 1.7%
